# Data: ChEMBL document CHEMBL1130213, “Synthesis and pharmacological characterization of aminocyclopentanetricarboxylic acids: new tools to discriminate between metabotropic glutamate receptor subtypes” (J Med Chem, 1997)
# Legend:
# [1] = target: T1, Metabotropic glutamate receptor 2 (Homo sapiens, UniProt Q14416); assay: Agonist activity against Metabotropic glutamate receptor 2 expressed in HEK 293 cells was evaluated by measuring total inositol phosphate accumulation; type: functional, cell-based, HEK293
# In short: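 HEK 293 cells in DMEM with 10% fetal calf serum, electroporated with receptor plasmid (mGluR1a 0.3 μg, or mGluR2 2 μg co-expressed with Gqi9). Cells labeled overnight with [3H]myo-inositol, then stimulated 30 min with agonist in 10 mM LiCl. IP produced expressed over membrane radioactivity. Basal taken with glutamate pyruvate transaminase (1 unit/mL) plus 2 mM pyruvate. EC50 from logistic fit; triplicates.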
# Target sequence in this assay (Q14416 whole entry): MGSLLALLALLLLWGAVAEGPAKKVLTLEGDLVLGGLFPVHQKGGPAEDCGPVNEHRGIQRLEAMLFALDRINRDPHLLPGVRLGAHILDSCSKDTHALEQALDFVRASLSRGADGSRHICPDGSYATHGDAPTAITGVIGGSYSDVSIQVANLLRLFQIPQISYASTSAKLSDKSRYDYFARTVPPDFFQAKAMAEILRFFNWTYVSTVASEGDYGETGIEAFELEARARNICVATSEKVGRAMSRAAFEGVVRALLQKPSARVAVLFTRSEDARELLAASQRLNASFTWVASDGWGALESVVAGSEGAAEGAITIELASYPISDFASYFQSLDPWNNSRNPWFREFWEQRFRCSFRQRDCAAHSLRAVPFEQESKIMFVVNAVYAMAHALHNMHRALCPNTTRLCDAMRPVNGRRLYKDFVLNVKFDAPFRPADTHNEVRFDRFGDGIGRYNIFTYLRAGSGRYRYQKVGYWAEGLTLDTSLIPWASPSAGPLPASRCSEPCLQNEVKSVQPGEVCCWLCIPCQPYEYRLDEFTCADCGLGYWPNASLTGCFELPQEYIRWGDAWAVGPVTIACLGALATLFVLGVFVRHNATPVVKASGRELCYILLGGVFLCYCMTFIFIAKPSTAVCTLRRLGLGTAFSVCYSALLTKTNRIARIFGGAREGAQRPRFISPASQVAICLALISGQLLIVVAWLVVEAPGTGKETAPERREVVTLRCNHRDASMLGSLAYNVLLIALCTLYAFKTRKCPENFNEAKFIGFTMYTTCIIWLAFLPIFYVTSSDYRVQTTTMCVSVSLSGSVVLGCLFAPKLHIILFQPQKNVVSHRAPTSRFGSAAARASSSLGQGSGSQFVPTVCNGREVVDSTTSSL
# [2] = target: T1, Metabotropic glutamate receptor 2; assay: Agonist activity against Metabotropic glutamate receptor 2 expressed in HEK 293 cells was evaluated by measuring total inositol phosphate accumulation; No effect at 1 mM; type: functional, cell-based; details: hek293
# Target sequence in this assay (Q14416 whole entry): as above
# [3] = target: Metabotropic glutamate receptor 1 (Homo sapiens, UniProt Q13255); assay: Agonist activity against Metabotropic glutamate receptor 1 expressed in HEK 293 cells was evaluated by measuring total inositol phosphate accumulation; No effect at 1 mM; type: functional, cell-based; details: hek293
# [4] = target: T2, Metabotropic glutamate receptor 4 (Homo sapiens, UniProt Q14833); assay: Agonist activity against Metabotropic glutamate receptor 4 expressed in HEK 293 cells was evaluated by measuring total inositol phosphate accumulation; type: functional, cell-based, HEK293
# [5] = target: T2, Metabotropic glutamate receptor 4; assay: Agonist activity against Metabotropic glutamate receptor 4 expressed in HEK 293 cells was evaluated by measuring total inositol phosphate accumulation; No effect at 1 mM; type: functional, cell-based; details: hek293
# [6] = target: T1, Metabotropic glutamate receptor 2; assay: Antagonist activity against Metabotropic glutamate receptor 2 expressed in HEK 293 cells was evaluated by measuring total inositol phosphate accumulation; No effect at 1 mM; type: functional, cell-based; details: HEK293
# Target sequence in this assay (Q14416 19-872 limits assumed): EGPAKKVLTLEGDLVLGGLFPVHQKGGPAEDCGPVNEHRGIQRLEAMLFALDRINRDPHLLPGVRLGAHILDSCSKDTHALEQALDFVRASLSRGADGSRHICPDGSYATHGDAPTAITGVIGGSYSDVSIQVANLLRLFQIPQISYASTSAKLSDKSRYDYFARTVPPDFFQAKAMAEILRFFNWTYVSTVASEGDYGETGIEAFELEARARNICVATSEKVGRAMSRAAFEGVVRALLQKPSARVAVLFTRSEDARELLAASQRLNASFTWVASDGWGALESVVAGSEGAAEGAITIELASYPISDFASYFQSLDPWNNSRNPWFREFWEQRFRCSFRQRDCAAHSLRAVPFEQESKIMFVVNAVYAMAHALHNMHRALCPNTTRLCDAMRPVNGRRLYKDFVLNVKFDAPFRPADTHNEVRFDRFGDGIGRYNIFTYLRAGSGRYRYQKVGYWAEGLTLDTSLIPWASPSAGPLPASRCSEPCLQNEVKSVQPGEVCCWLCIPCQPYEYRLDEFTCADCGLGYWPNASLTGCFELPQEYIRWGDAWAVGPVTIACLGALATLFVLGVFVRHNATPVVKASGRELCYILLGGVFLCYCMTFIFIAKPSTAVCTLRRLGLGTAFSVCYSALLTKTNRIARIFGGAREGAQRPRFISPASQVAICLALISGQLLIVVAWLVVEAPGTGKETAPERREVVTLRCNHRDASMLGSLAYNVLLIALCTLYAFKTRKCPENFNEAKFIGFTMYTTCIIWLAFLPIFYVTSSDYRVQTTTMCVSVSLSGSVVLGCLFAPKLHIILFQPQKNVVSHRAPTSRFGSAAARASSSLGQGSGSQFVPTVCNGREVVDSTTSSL
# Metabotropic glutamate receptor 1, sequence (Q13255 whole entry): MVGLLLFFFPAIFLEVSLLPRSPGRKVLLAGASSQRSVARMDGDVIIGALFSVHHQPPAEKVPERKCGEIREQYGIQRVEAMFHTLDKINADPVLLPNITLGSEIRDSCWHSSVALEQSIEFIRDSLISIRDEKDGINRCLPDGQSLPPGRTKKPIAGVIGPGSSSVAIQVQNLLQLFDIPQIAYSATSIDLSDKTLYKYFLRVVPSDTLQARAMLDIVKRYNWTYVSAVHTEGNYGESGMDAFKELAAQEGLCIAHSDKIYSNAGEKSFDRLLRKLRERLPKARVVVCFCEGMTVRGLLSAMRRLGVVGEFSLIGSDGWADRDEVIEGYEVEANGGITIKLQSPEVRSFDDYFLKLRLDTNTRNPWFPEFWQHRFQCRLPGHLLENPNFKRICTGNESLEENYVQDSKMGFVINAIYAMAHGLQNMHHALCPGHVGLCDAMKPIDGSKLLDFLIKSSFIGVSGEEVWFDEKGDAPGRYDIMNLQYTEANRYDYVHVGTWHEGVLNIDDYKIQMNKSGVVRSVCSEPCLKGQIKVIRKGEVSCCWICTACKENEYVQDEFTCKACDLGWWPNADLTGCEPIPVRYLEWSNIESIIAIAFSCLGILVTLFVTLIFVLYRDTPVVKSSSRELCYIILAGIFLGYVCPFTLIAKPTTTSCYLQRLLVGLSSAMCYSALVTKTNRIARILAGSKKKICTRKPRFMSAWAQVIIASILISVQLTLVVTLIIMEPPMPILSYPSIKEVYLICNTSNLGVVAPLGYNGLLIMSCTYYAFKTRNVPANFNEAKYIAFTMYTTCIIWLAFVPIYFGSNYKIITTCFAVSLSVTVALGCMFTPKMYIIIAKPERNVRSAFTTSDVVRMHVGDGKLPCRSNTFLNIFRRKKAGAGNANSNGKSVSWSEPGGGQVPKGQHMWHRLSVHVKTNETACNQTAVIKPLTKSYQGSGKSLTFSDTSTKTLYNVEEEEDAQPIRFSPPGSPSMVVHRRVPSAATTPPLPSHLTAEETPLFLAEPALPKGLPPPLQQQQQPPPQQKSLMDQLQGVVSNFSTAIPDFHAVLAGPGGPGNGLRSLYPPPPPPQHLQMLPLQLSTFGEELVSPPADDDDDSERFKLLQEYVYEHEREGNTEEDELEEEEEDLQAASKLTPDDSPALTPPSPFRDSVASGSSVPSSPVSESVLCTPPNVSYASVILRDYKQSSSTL
# T2 sequence (Q14833 whole entry): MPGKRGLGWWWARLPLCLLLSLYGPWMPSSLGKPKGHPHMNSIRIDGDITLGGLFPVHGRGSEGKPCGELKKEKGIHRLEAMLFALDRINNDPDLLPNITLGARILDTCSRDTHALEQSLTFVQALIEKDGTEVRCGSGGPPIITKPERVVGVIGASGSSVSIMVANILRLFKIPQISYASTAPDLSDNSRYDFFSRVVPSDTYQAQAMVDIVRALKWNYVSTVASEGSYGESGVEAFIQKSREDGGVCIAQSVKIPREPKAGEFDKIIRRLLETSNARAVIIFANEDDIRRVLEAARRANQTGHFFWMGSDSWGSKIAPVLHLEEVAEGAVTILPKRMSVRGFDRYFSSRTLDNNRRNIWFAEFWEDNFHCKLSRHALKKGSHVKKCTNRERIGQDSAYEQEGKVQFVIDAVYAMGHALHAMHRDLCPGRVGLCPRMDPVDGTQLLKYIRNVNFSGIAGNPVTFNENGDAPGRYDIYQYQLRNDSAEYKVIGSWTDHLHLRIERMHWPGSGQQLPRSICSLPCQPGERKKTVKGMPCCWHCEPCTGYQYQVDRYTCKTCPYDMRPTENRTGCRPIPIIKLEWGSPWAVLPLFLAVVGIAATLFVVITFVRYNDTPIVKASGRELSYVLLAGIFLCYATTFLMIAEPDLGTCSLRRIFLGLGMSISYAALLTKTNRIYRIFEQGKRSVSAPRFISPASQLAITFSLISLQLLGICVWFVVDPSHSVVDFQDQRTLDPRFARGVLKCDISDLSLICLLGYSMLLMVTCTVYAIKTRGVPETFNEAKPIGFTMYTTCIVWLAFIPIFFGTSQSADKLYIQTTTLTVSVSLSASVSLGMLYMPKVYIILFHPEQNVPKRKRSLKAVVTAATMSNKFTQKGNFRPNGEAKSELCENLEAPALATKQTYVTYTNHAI
SMILES,EC50 [1],EC50 [2],EC50 [3],EC50 [4],EC50 [5],Kb [6]
N[C@]1(C(=O)O)CC[C@H](C(=O)O)C1,110 µM,–,–,–,–,–
NC1(C(=O)O)CC(C(=O)O)C(C(=O)O)C1 (racemic),–,No effect,No effect,40 µM,–,–
N[C@@]1(C(=O)O)CC[C@H](C(=O)O)C1,13 µM,–,–,–,–,–
NC1(C(=O)O)C[C@@H](C(=O)O)[C@H](C(=O)O)C1,–,No effect,No effect,–,No effect,–
NC1(C(=O)O)C[C@H](C(=O)O)[C@@H](C(=O)O)C1,–,No effect,No effect,8.8 µM,–,–
N[C@@]1(C(=O)O)CC[C@@H](C(=O)O)C1,18 µM,–,–,–,–,–
N[C@@]1(C(=O)O)C[C@H](C(=O)O)[C@H](C(=O)O)C1,–,No effect,No effect,7.2 µM,–,No effect
N[C@]1(C(=O)O)CC[C@@H](C(=O)O)C1,> 1000 µM,–,–,–,No effect,–
N[C@]1(C(=O)O)C[C@H](C(=O)O)[C@H](C(=O)O)C1,–,No effect,No effect,–,No effect,–
